# Measurements published in ChEMBL document CHEMBL1133750, “X-Ray structure of cytotoxic trans-[PtCl(2)(dimethylamine)(isopropylamine)]: interstrand cross-link efficiency, DNA sequence specificity, and inhibition of the B-Z transition” (J Med Chem, 2000).
# Tests used:
# [1] = Ratio of the amount of platinum bound per nucleotide to ri (0.01)
# Outline: (§1)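 Linear pBR322 DNA (20 μg/mL) in 10 mM NaClO₄ incubated at 37 °C with Pt compound at input Pt/nucleotide ratio ri of 0.01–0.20; 24 h for the rb/ri series, aliquots at various times for kinetics. Unbound drug removed by ethanol/0.3 M sodium acetate (pH 4.8) precipitation of DNA; Pt bound per nucleotide (rb) measured by TXRF; rb/ri given as percent; mean ± SD.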
# [2] = Ratio of the amount of platinum bound per nucleotide to ri (0.05); outline: as §1
# [3] = Ratio of the amount of platinum bound per nucleotide to ri (0.10); outline: as §1
# [4] = Ratio of the amount of platinum bound per nucleotide to ri (0.15); outline: as §1
# [5] = Ratio of the amount of platinum bound per nucleotide to ri (0.20); outline: as §1
Ratio [1],Ratio [2],Ratio [3],Ratio [4],Ratio [5],Substance
97%,95%,90%,80%,75%,CISPLATIN
85%,82%,76%,70%,68%,Trans-[PtCl2(dimethylamine)isopropylamine)] (tdmaipa)
